High-throughput results as filed in PubChem BioAssay.
HNF4A DNA FP – change in binding of human HNF4 alpha to DNA; activity change, % at 10 µM; P41235; actives 0.3% (n = 360,000); HNF4a-FITC DNA binding, fluorescence polarization, 1 h; in the data active = activity change above about 30%, passing the limit was not always enough
Target sequence (P41235 whole entry, looked up): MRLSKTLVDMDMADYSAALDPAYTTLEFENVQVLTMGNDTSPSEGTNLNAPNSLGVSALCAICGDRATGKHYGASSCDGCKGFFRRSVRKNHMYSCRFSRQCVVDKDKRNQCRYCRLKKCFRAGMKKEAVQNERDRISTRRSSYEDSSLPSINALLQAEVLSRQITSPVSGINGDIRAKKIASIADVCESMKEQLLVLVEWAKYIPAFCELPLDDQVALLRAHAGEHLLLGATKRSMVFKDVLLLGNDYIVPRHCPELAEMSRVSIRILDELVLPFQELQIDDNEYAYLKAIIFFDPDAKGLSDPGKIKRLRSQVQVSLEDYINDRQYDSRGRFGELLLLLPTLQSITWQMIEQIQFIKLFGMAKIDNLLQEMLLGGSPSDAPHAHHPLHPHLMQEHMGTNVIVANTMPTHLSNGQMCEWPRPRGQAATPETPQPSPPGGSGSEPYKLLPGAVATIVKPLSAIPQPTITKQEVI
SUMO HTRF inh – SUMOylation inhibition | P63279 | HTRF SUMOylation assay, SAE1/SAE2 + UBC9, in vitro | inhibition, % at 35 µM | actives 0.36% (n = 290,000); in the data active = inhibition above about 50%, passing the limit was not always enough
SENP1 FRET inh – blocks the human SENP1 SUMO protease catalytic domain | recombinant SENP1 catalytic domain, CyPet-SUMO1-YPet FRET cleavage | inhibition, % at 10 µM | actives 0.21% (n = 360,000);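 active = inhibition at least 30% at 10 µM, raw YFP signal under a set limit, fluorescence ratio 0.5 to 1.5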;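 also: 0% = enzyme with DMSO and 100% = no enzyme wells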
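System: Recombinant human SENP1 catalytic domain, His6-tagged | Incubation: Enzyme reaction for 50 min at room temperature, dark | Medium: Tris pH 8 with BME, BSA, NP40 and catalase | Also added: 25 nM SUMO1 FRET substrate | Compound: 10 µM single point, 0.5% DMSO | Measured by: FRET fluorescence in CFP and YFP emission channels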
Rpn11 inh – inhibitors of human proteasome Rpn11; calls only at 20 µM; actives 0.59% (n = 360,000); O00487; human 26S proteasome, Ub4-pepOG fluorescence polarization; 20S core pre-blocked with epoxomicin;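 active = inhibition at 20 µM, scaled to each plate's controls, above about 33%, limit read from the data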
CSN deneddyl inh – CSN deneddylation inhibition. Q92905. Purified CSN, SCF-Nedd8-OG deneddylation, fluorescence polarization. inhibition, % at 12.5 µM. actives 0.38% (n = 360,000). AID 651999;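 active = pattern-corrected inhibition above about 35%, with an unprinted fluorescence ratio check between 0.5 and 1.5, limit read from the data, passing the limit was not always enough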;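 also: 0% = enzyme with substrate and 100% = substrate without enzyme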
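Schedule: reaction 90 min, room temperature / Assay system: HEK293T-derived human Csn5 enzyme / Input: Csn5 at 0.24 nM final / Measure: inhibition of Csn5 cleavage, % / Control set: substrate-only high control, full reaction low control / Technique: fluorescence polarization of the substrate / Buffer or medium: Tris/NaCl/DTT buffer, pH 7.5 / Reagent: SCFSkp2-Nedd8OG substrate at 10 nM final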
TPT1 inhibitor – C. albicans TPT1 enzyme inhibition | recombinant caTPT1, FP RNA substrate dephosphorylation | inhibition, % at 5 µM | actives 0.81% (n = 300,000) | AID 1962;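 active = inhibition above the mean of all tested compounds plus 3 SD, set per screening campaign, cut at about 24% in these data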;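 also: plate controls were DMSO alone for no effect and ferristatin control at 100 nM for full effect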
caTPT1 confirm – confirmation of Candida albicans TPT1 inhibitors | AID 2149 | actives 74% (n = 2,400) | recombinant caTPT1, fluorescence polarization, RNase T1 coupled | shares compounds with TPT1 inhibitor | inhibition, % at 5 µM;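 active = inhibition above the primary screen limit, the mean inhibition of all tested compounds plus 3 SD, cut at about 25% in these data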
RNase T1 counter – counter-screen for TPT1 inhibitors: inhibitors of Aspergillus oryzae RNase T1; shares compounds with TPT1 inhibitor; RNase T1 cleavage, fluorescence polarization, 1536-well; inhibition, % at 5 µM; actives 83% (n = 2,400);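 active = inhibition above the solvent-only control well mean plus 3 SD, limit set per screening run, cut at about 23% in these data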;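 also: plate controls were DMSO wells with enzyme for no effect and wells without RNase T1 for full effect; inhibitors block cleavage so intact labeled substrate keeps polarization high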
Target sequence (P00651 whole entry, looked up): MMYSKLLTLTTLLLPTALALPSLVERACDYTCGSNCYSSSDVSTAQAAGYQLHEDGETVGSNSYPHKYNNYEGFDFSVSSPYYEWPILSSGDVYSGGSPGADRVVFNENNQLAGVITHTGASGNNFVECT
An asterisk follows results filed as active; i = inactive; x = no result shown; + = active, no number. An excerpt weighted towards active compounds, which were near 1.8% of everything screened.

SMILES	HNF4A DNA FP	SUMO HTRF inh	SENP1 FRET inh	Rpn11 inh	CSN deneddyl inh	TPT1 inhibitor	caTPT1 confirm	RNase T1 counter
CCC(C)N1C(=O)CCC1C(=O)NCc1ccc2c(c1)OCO2 (stereo not given)	1.1	16.8	1.3	i	-1.4	-4.1	x	x
O=C(C1=NN(c2ccccc2)C2C(=O)N(c3ccc(Cl)cc3)C(=O)C12)c1ccccc1 (stereo not given)	4.9	24.7	-27.1	i	9.2	33.2*	23.4	35.2*
COc1cc(/C=C2/C(=O)ON=C2C)cc(Cl)c1O	1.1	6.7	-1.0	i	7.1	41.6*	100.6*	112.6*
O=C(CCCCl)Oc1ccc2cc(-c3ccc4ccccc4n3)c(=O)oc2c1	17.8	25.8	-24.3	i	9.9	49.4*	35.3*	42.2*
Cc1ccc(/C(C#N)=C\c2ccc(N3CCOCC3)o2)cc1	80.5*	-0.2	-25.8	x	26.5	121.4*	153.8*	147.2*
COC(=O)Cn1cc(/C=C/c2cc[n+](C)cc2)c2ccccc21	91.6	21.5	-36.8	x	68.4	34.6*	40.5*	48.5*
CCCCCC(=O)Nc1ccc2oc(-c3cncc(Br)c3)nc2c1	0.6	19.8	-1.2	i	2.8	-0.1	x	x
O=C(NCCc1ccccc1)c1ccc2nc(-c3ccco3)c(-c3ccco3)nc2c1	-27.0	88.0	-25.5	i	44.3	3.1	x	x
Cc1ccc(S(=O)(=O)N(C)C)cc1NC(=O)CSc1ccc2c(c1)OCCO2	0.8	x	2.5	i	-5.0	0.8	x	x
COC1=C/C(=C/c2c(O)c(C#N)c3ccccn23)C=CC1=O	3.2	26.5	-63.0	i	1.0	30.4*	9.9	12.5
CN(/N=C\c1ccc(O)c(O)c1)c1nc(-c2ccccc2)cc(-c2ccccc2)n1	0.6	11.7	1.5	i	0.9	-0.3	x	x
COc1ccc(/C=C/C(=O)C2C(=O)C=C(C)OC2=O)cc1O (stereo not given)	0.0	11.1	0.5	i	3.5	25.4*	18.2	30.2*
O=C(/C=C/c1cn(CC(O)CN2CCOCC2)c2ccccc12)c1cccs1 (stereo not given)	x	3.6	x	x	x	62.9*	81.8*	88.0*
O=c1c2ccccc2nc2n1CCCCC2	-0.2	8.7	0.9	i	0.1	0.7	x	x
COc1ccc(N2C(=O)CSC2c2ccc3c(c2)OCO3)c(OC)c1 (stereo not given)	-3.3	4.8	2.3	i	3.7	39.7*	5.2	8.3
O=C1C(=Cc2ccc(Br)o2)C(=O)c2ccccc21	-72.8	22.4	15.5	x	50.1	26.4*	26.1*	28.4*
Cc1ccc(-c2nnc(Nc3ccc4c(c3)OCO4)c3ccccc23)cc1S(=O)(=O)NC(C)C	2.0	1.2	3.6	i	5.7	52.5*	7.1	11.9
CC1=Nc2ccc3ccccc3c2C1(C)C	8.5	9.8	-28.0	x	35.5*	84.7*	44.2*	55.4*
O=C(N/N=C/c1cc(Cl)cc(Cl)c1O)c1ccncc1	4.1	57.6*	-38.3	x	28.8	40.0*	37.5*	49.4*
Cc1cnc(C(=O)OC(C)C(=O)Nc2ccc3c(c2)OCCO3)cn1 (stereo not given)	4.7	8.3	2.5	i	0.9	-0.2	x	x
CCOc1cccc(/C=N/NS(=O)(=O)c2ccc(C)c([N+](=O)[O-])c2)c1O	-7.3	16.3	3.5	i	0.4	94.3*	1.4	6.0
O=[N+]([O-])c1ccc(F)cc1F	0.5	x	-0.5	i	0.1	x	x	x
COc1ccc(OCC(=O)Nc2ccc3oc(-c4ccncc4)nc3c2)cc1	15.6	19.1	-1.5	i	7.7	-0.6	x	x
COC(=O)c1c(-c2ccc3ccccc3c2)csc1NC(=O)Cc1ccc(OC)c(OC)c1	34.9	-6.0	-23.1	x	4.7	38.8*	63.4*	69.8*
Nc1cc(N)nc(SCc2cccnc2)n1	1.5	12.7	-3.3	i	-5.7	-2.5	x	x
SMILES	HNF4A DNA FP	SUMO HTRF inh	SENP1 FRET inh	Rpn11 inh	CSN deneddyl inh	TPT1 inhibitor	caTPT1 confirm	RNase T1 counter
CCOC(=O)c1sc2nc(C)nc(SCC(=O)NC(C)CCc3ccccc3)c2c1C (stereo not given)	16.8	2.5	-1.4	i	7.3	25.0*	40.6*	51.4*
O=C(Nc1ccccc1)NC1CCN(Cc2ccccc2)CC1	2.2	18.6	1.9	i	3.1	30.3*	1.6	6.7
COC(=O)c1c(-c2ccccc2Cl)noc1/C=C/N(C)C	1.2	-7.9	8.5	i	-1.2	131.1*	28.1*	34.9*
CC(=O)Nc1cccc(NC(=O)Nc2ccc(F)cc2F)c1	3.2	26.7	0.5	i	2.1	55.0*	1.5	2.9
Cc1ccc(C(=O)NCC(=O)OC(C)C(=O)NC2CCCCC2C)cc1C (stereo not given)	1.8	x	-1.0	i	-3.4	-0.9	x	x
COc1ccc(C(CNC(=O)c2ccc(-c3nc4ccccc4s3)o2)N2CCCC2)cc1 (stereo not given)	4.9	x	-28.6	i	3.5	x	x	x
Cc1cccc(N=C2NC(=O)/C(=C/c3cccn3C)S2)c1	3.9	-0.2	-46.6	i	3.5	30.7*	36.6*	46.0*
COc1ccc(-c2cc(C(F)(F)F)c3c(n2)sc2c(O)cc(=O)[nH]c23)c(OC)c1	90.4	20.1	-23.8	x	123.2	68.9*	82.1*	84.7*
CCOC(=O)C1(Cc2cccc(OC)c2)CCCN(Cc2cnn(C)c2)C1 (stereo not given)	2.0	1.5	-2.4	i	-4.6	-2.3	x	x
O=C1N(Cc2cccc(Cl)c2)C[C@@H]2C[C@@H](c3c[nH]c4ccccc34)N3CCC[C@@]123	85.5*	-6.3	6.0	x	49.2*	25.6*	30.1*	40.3*
N#CC1CC(c2ccc([N+](=O)[O-])cc2)=NN1c1ccc([N+](=O)[O-])cc1 (stereo not given)	87.0	-2.2	-33.4	x	23.2	73.0*	91.0*	97.3*
CCCCCCCCCCOC(=O)Cn1c(COc2ccccc2)[n+](C)c2ccccc21	7.3	20.2	0.6	i	2.4	-5.4	x	x
COc1cccc(/C=N/NC(=O)c2oc3nc(-c4ccccc4)cc(-c4ccco4)c3c2N)c1	38.6*	39.9	-32.6	x	5.0	82.0*	86.0*	97.1*
O=C1NC(=O)/C(=C/c2ccc(N3CCOCC3)o2)N1	28.0	11.7	-11.2	i	2.5	-9.4	x	x
CSc1ccc(S(=O)(=O)N2CCC(C(=O)Nc3ccc(NC(C)=O)cc3)CC2)cc1	-1.1	16.1	-0.1	i	-5.1	-5.2	x	x
Cc1ccsc1C(=O)N/N=C/C=C/c1ccccc1[N+](=O)[O-]	-3.0	-0.9	0.5	i	-1.6	-5.5	x	x
COc1cc(/C=C(/C#N)c2nc3ccccc3[nH]2)ccc1OCc1ccc(C(=O)O)o1	5.2	11.4	-23.6	i	0.7	11.2	x	x
COc1ccc(C(=O)/C=C/c2cn(CN3CCN(C)CC3)c3ccccc23)cc1	8.8	-15.2	-27.6	i	6.9	14.7	x	x
